Reference: ChEMBL document CHEMBL1944560, “Antitumor agents 292. Design, synthesis and pharmacological study of S- and O-substituted 7-mercapto- or hydroxy-coumarins and chromones as potent cytotoxic agents” (2012)

Experiments:
KB = assay: Antiproliferative activity against human KB cells after 72 hrs by SRB assay; type: functional
In short: (§1)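 Cells fixed in situ with 10% TCA at time of drug addition as time-zero reference. Drug exposure 72 h after attachment, then 10% TCA fixation and 0.4% SRB in 1% HOAc for 10 min. Unbound dye washed off with 1% HOAc, bound dye dissolved in 10 mM trizma base, absorbance read at 515 nm. GI50 is the concentration halving net protein increase relative to control.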

[1] = Antiproliferative activity against human KBVIN cells after 72 hrs by SRB assay; type: functional; in short: as §1
A549 [2] = assay: Antiproliferative activity against human A549 cells after 72 hrs by SRB assay; type: functional; conditions: A549, 72 h; in short: as §1
DU-145 = assay: Antiproliferative activity against human DU145 cells after 72 hrs by SRB assay; type: functional; conditions: DU-145, 72 h; in short: as §1
A549 [3] = assay: Antiproliferative activity against human A549 cells after 48 hrs by MTT assay; type: functional, cell-based
In short: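 A549 seeded at 5 × 10^3 cells/well. Exposed to 0.06, 0.23, 0.94, 3.75, 15 or 60 μg/mL for 48 h, then medium replaced. MTT (5 mg/mL solution) added for 4 h at 37 °C, formazan dissolved in DMSO, absorbance at 570 nm. Viability expressed as % of untreated cells. Mean ± SD of three independent experiments.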

A549 [4] = assay: Induction of apoptosis in human A549 cells after 48 hrs by DNA fluorochrome Hoechst-staining based fluorescence microscopy; type: functional, cell-based
In short: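 A549 seeded at 5 × 10^3 cells/well, treated at 0, 1, 5 and 10 µg/mL for 48 h. Monolayer fixed and stained with Hoechst 33258 for 20 min, washed with PBS, examined by fluorescence microscopy. Cells with condensed or fragmented, brightly stained nuclei scored apoptotic. Three independent experiments.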

A549 [5] = assay: Induction of cell cycle arrest in human A549 cells assessed as G0/G1 phase cells at 1 mg after 48 hrs by FACS-based flow cytometry (reference value: 26.9%); type: functional
A549 [6] = assay: Induction of cell cycle arrest in human A549 cells assessed as G0/G1 phase cells at 5 mg after 48 hrs by FACS-based flow cytometry (reference value: 26.9%); type: functional
A549 [7] = assay: Induction of cell cycle arrest in human A549 cells assessed as G0/G1 phase cells at 10 mg after 48 hrs by FACS-based flow cytometry (reference value: 26.9%); type: functional
A549 [8] = assay: Induction of cell cycle arrest in human A549 cells assessed as G2/M phase cells at 1 mg after 48 hrs by FACS-based flow cytometry (reference value: 6.36%); type: functional
A549 [9] = assay: Induction of cell cycle arrest in human A549 cells assessed as G2/M phase cells at 5 mg after 48 hrs by FACS-based flow cytometry (reference value: 6.36%); type: functional
A549 [10] = assay: Induction of cell cycle arrest in human A549 cells assessed as G2/M phase cells at 10 mg after 48 hrs by FACS-based flow cytometry (reference value: 6.36%); type: functional
A549 [11] = assay: Induction of cell cycle arrest in human A549 cells assessed as S phase cells at 1 mg after 48 hrs by FACS-based flow cytometry (reference value: 66.74%); type: functional
A549 [12] = assay: Induction of cell cycle arrest in human A549 cells assessed as S phase cells at 5 mg after 48 hrs by FACS-based flow cytometry (reference value: 66.74%); type: functional
A549 [13] = assay: Induction of cell cycle arrest in human A549 cells assessed as S phase cells at 10 mg after 48 hrs by FACS-based flow cytometry (reference value: 66.74%); type: functional

| SMILES | GI50 (KB) | GI50 (A549 [2]) | GI50 (DU-145) | GI50 [1] | other results |
| --- | --- | --- | --- | --- | --- |
| COc1ccc(Br)c(CSc2ccc3c(C)cc(=O)oc3c2)c1 | 16 µM | 15.3 µM | > 25.6 µM | > 25.6 µM |  |
| Cc1cc(=O)oc2cc(SCc3cccnc3)ccc12 | > 35.3 µM | > 35.3 µM | > 35.3 µM | > 35.3 µM |  |
| COc1ccc2c(=O)cc(C(C)Br)oc2c1CBr (stereo not given) | 15.1 µM | > 26.6 µM | > 26.6 µM | 17 µM |  |
| CC(C)COc1ccc2c(=O)cc(C(C)Br)oc2c1CBr (stereo not given) | 10.9 µM | 8.71 µM | 10.5 µM | 9.45 µM |  |
| CCc1oc2c(C)c(OC(C)C)ccc2c(=O)c1Br | 22.6 µM | > 30.8 µM | > 30.8 µM | 5.84 µM |  |
| Cc1cc(=O)oc2cc(SC3CCOC3=O)ccc12 (stereo not given) | > 36.2 µM | > 36.2 µM | > 36.2 µM | > 36.2 µM |  |
| CC(=O)O[C@H]1C(=O)[C@@]2(C)[C@H]([C@H](OC(=O)c3ccccc3)[C@]3(O)C[C@H](OC(=O)[C@H](O)[C@@H](NC(=O)c4ccccc4)c4ccccc4)C(C)=C1C3(C)C)[C@]1(OC(C)=O)CO[C@@H]1C[C@@H]2O [PACLITAXEL] | 0.00412 µM | 0.00546 µM | 0.00386 µM | > 1 µM |  |
| Cc1cc(=O)oc2cc(Sc3cccc(Cl)n3)ccc12 | 0.92 µM | 2.11 µM | 1.15 µM | 0.92 µM | Activity (A549 [3]): Dose-dependent effect; Activity (A549 [4]): Dose-dependent effect; Activity (A549 [5]): 5.02%; Activity (A549 [6]): 0.67%; Activity (A549 [7]): 0.12%; Activity (A549 [8]): 83.58%; Activity (A549 [9]): 88.98%; Activity (A549 [10]): 83.86%; Activity (A549 [11]): 11.4%; Activity (A549 [12]): 10.36%; Activity (A549 [13]): 16.03% |
| COc1cc(CSc2ccc3c(C)cc(=O)oc3c2)c([N+](=O)[O-])cc1OC | > 25.8 µM | > 25.8 µM | > 25.8 µM | > 25.8 µM |  |
| Cc1cc(=O)oc2cc(SCc3cccc(C#N)c3)ccc12 | > 32.5 µM | > 32.5 µM | > 32.5 µM | > 32.5 µM |  |
| CCc1oc2c(C)c(OC)ccc2c(=O)c1Br | > 33.6 µM | > 33.6 µM | > 33.6 µM | 23.2 µM |  |
| COC(=O)c1cccc(CSc2ccc3c(C)cc(=O)oc3c2)c1 | 2.06 µM | 7.7 µM | 14.1 µM | 5.41 µM |  |
| Cc1cc(=O)oc2cc(Sc3cccc(Cl)[n+]3[O-])ccc12 | > 31.3 µM | > 31.3 µM | > 31.3 µM | 24.5 µM |  |
| COc1cc(CSc2ccc3c(C)cc(=O)oc3c2)cc(OC)c1 | > 29.2 µM | > 29.2 µM | > 29.2 µM | > 29.2 µM |  |
| CC(C)Oc1ccc2c(=O)cc(C(C)Br)oc2c1CBr (stereo not given) | 12.8 µM | 12.8 µM | 15.5 µM | 11.4 µM |  |
| Cc1cc(=O)oc2cc(SCc3ccccn3)ccc12 | > 35.3 µM | > 35.3 µM | > 35.3 µM | > 35.3 µM |  |
| Cc1cc(=O)oc2cc(SCc3ccncc3)ccc12 | > 35.3 µM | > 35.3 µM | > 35.3 µM | > 35.3 µM |  |

Further lines, with some results ahead:

| GI50 (KB) | GI50 (A549 [2]) | GI50 (DU-145) | SMILES | GI50 [1] | other results |
| --- | --- | --- | --- | --- | --- |
| > 26.8 µM | > 26.8 µM | > 26.8 µM | CCc1oc2c(C)c(OCc3ccccc3)ccc2c(=O)c1Br | > 26.8 µM |  |
| > 31.3 µM | > 31.3 µM | > 31.3 µM | CCc1cc(=O)c2ccc(OCc3cccc(C#N)c3)c(C)c2o1 | > 31.3 µM |  |
| > 29.5 µM | > 29.5 µM | > 29.5 µM | CCc1cc(=O)c2ccc(OCC(C)C)c(CBr)c2o1 | > 29.5 µM |  |
| 28.6 µM | 24.9 µM | 24.1 µM | CCc1cc(=O)c2ccc(OCc3cccc(C)c3)c(C)c2o1 | 24.9 µM |  |
| > 30.1 µM | > 30.1 µM | > 30.1 µM | CCc1cc(=O)c2ccc(Sc3cccc(Cl)n3)c(C)c2o1 | 23.9 µM |  |
| > 34 µM | > 34 µM | 27.7 µM | CCc1cc(=O)c2ccc(OCc3ccccc3)c(C)c2o1 | 24.8 µM |  |
| > 30 µM | > 30 µM | > 30 µM | CCc1cc(=O)c2ccc(Sc3cccc(Cl)[n+]3[O-])cc2o1 | > 30 µM |  |
| > 27.6 µM | > 27.6 µM | > 27.6 µM | CCc1cc(=O)c2ccc(OCc3cccc(C(F)(F)F)c3)c(C)c2o1 | > 27.6 µM |  |
| > 32 µM | > 32 µM | > 32 µM | COc1cccc(CSc2ccc3c(C)cc(=O)oc3c2)c1 | > 32 µM |  |
| 15.6 µM | 19.8 µM | 20.9 µM | CCOc1ccc2c(=O)cc(C(C)Br)oc2c1CBr (stereo not given) | 12.8 µM |  |
| > 32.1 µM | > 32.1 µM | > 32.1 µM | CCOc1ccc2c(=O)cc(CC)oc2c1CBr | > 32.1 µM |  |
| > 28.8 µM | > 28.8 µM | > 28.8 µM | CCc1cc(=O)c2ccc(Sc3cccc(Cl)[n+]3[O-])c(C)c2o1 | > 28.8 µM |  |
| 14.8 µM | 17.4 µM | 15.5 µM | Cc1cc(=O)oc2cc(SCc3cccc(OC(F)(F)F)c3)ccc12 | 15.3 µM |  |
| > 31.5 µM | > 31.5 µM | > 31.5 µM | CCc1cc(=O)c2ccc(Sc3cccc(Cl)n3)cc2o1 | > 31.5 µM |  |
| > 22.7 µM | > 22.7 µM | > 22.7 µM | CCc1oc2c(C)c(OCc3cccc(C(F)(F)F)c3)ccc2c(=O)c1Br | > 22.7 µM |  |
| > 30.8 µM | > 30.8 µM | > 30.8 µM | CCc1cc(=O)c2ccc(OC(C)C)c(CBr)c2o1 | > 30.8 µM |  |
| > 33.7 µM | > 33.7 µM | > 33.7 µM | Cc1cccc(CSc2ccc3c(C)cc(=O)oc3c2)c1 | > 33.7 µM |  |
| > 28.5 µM | > 28.5 µM | > 28.5 µM | Cc1cc(=O)oc2cc(SCc3cccc(C(F)(F)F)c3)ccc12 | > 28.5 µM |  |
| > 33.6 µM | > 33.6 µM | > 33.6 µM | CCc1cc(=O)c2ccc(OC)c(CBr)c2o1 | > 33.6 µM |  |
